Measurements: ChEMBL document CHEMBL3808360, “Discovery of Potent Non-Nucleoside Inhibitors of Dengue Viral RNA-Dependent RNA Polymerase from a Fragment Hit Using Structure-Based Drug Design” (J Med Chem, 2016)
Each block holds one compound with its values, some of them ahead of it. Calls of active or inactive are those of the source. The rule behind the calls is not given here.

Legend:
[1] = Inhibition of RdRp activity of Dengue virus 4 full length NS5 preincubated for 15 mins followed by RNA and NTP addition measured after 120 mins; set-up: species or system dengue virus type 4
Summary of the method: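 Reaction with 100 nM DENV4 full-length NS5 and 100 nM in vitro transcribed DENV4 mini-genome RNA template (575 nt, linked 5'-3' UTRs). NTPs: 20 µM each ATP, GTP and UTP plus 5 µM ATTO-CTP. Compound (two-fold series from 20 or 100 µM) preincubated with enzyme 15 min at room temperature. RNA/NTP mix added; run 120 min. Stopped with alkaline phosphatase stop buffer, 60 min. Fluorescence read at ex 422/em 566 nm. Duplicate wells; IC₅₀ from variable-slope sigmoidal fit.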

[2] = Dissociation constant, pKa of the compound; format: physicochemical
[3] = Binding affinity to Dengue virus 4 NS5 RdRp (274 to 900 residues) by ITC method; set-up: species or system dengue virus type 4
Summary of the method: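 DENV-4 RdRp (residues 274-900) at 30-50 µM in the cell, in 20 mM HEPES pH 7.0, 300 mM NaCl, 2 mM TCEP, DMSO matched to ligand. Ligand diluted from a 50 mM DMSO stock into the same buffer, typically 2.5 mM in the syringe. Run at 25°C: one 0.4 µl injection, then 15 × 2.6 µl. Heat of dilution into buffer subtracted.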

[4] = Lipophilicity, log D of the compound at pH 7.4; format: physicochemical; settings: buffer
[5] = Binding affinity to biotinylated Dengue virus 4 NS5 RdRp by surface plasmon resonance analysis; set-up: species or system dengue virus type 4
Summary of the method: (§1)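 Blank reference cell. Compound run as a 7-point 2-fold series, typically from 200 µM, with zero-concentration subtraction. Flow 30 µL/min, 45 s contact, 60-600 s dissociation, run from low to high concentration.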

dengue virus type 2 [6] = assay: Antiviral activity against Dengue virus 2 MY97-10340 infected in human A549 cells assessed as reduction in DENV envelope protein level after 48 hrs; format: functional, organism-based; settings: MY97-10340, A549, 48 h
Summary of the method: (§2)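 A549 cells (~7×10^3/well) seeded in Ham's F-12K with 2% FBS, 1 mM L-glutamine and 1% penicillin-streptomycin, held overnight at 37°C, 5% CO₂. Infected at 24 h post-seeding (DENV1 MOI 0.5, DENV2 MOI 0.3, DENV3 MOI 1, DENV4 MOI 0.5). Compound added at once as a 10-point, 3-fold series, 0.5% DMSO final. Fixed at 48 h with 4% paraformaldehyde. Stained with Dylight 488-4G2 anti-envelope antibody and DRAQ5 nuclear stain. Envelope protein quantified by high-content imaging; EC₅₀ calculated.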

dengue virus type 3 [7] = assay: Antiviral activity against Dengue virus 3 MY05-34640 infected in human A549 cells assessed as reduction in DENV envelope protein level after 48 hrs; format: functional, organism-based; settings: MY05-34640, A549, 48 h; summary of the method: as §2
[8] = Inhibition of RdRp activity of Dengue virus 2 NS5 preincubated for 15 mins followed by RNA and NTP addition measured after 120 mins; set-up: species or system dengue virus type 2
[9] = Inhibition of RdRp activity of Dengue virus 3 NS5 preincubated for 15 mins followed by RNA and NTP addition measured after 120 mins; set-up: species or system dengue virus type 3
dengue virus type 4 [10] = assay: Antiviral activity against Dengue virus 4 MY01-22713 infected in human A549 cells assessed as reduction in DENV envelope protein level after 48 hrs; format: functional, organism-based; settings: MY01-22713, A549, 48 h; summary of the method: as §2
[11] = Inhibition of RdRp activity of Dengue virus 1 NS5 preincubated for 15 mins followed by RNA and NTP addition measured after 120 mins; set-up: species or system dengue virus type 1
dengue virus type 1 [12] = assay: Antiviral activity against Dengue virus 1 MY97-10245 infected in human A549 cells assessed as reduction in DENV envelope protein level after 48 hrs; format: functional, organism-based; settings: MY97-10245, A549, 48 h; summary of the method: as §2
[13] = Cytotoxicity against human HepG2 cells; format: cell-based
[14] = Apparent permeability across apical to basolateral side in human Caco2 cells at pH 7.4; format: ADME, cell-based; settings: Caco-2, pH 7.4
Summary of the method: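 Apical-to-basal Caco-2 permeability measured at pH 7.4.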

dengue virus type 3 [15] = assay: Antiviral activity against Dengue virus 3 MY05-34640 infected in human A549 cells assessed as reduction in DENV envelope protein level up to 50 uM after 48 hrs; format: functional, organism-based; summary of the method: as §2
dengue virus type 1 [16] = assay: Antiviral activity against Dengue virus 1 MY97-10245 infected in human A549 cells assessed as reduction in DENV envelope protein level up to 50 uM after 48 hrs; format: functional, organism-based; summary of the method: as §2
dengue virus type 4 [17] = assay: Antiviral activity against Dengue virus 4 MY01-22713 infected in human A549 cells assessed as reduction in DENV envelope protein level up to 50 uM after 48 hrs; format: functional, organism-based; summary of the method: as §2
dengue virus type 2 [18] = assay: Antiviral activity against Dengue virus 2 MY97-10340 infected in human A549 cells assessed as reduction in DENV envelope protein level up to 50 uM after 48 hrs; format: functional, organism-based; summary of the method: as §2
[19] = Binding affinity to Dengue virus 3 NS5 RdRp by surface plasmon resonance analysis; set-up: species or system dengue virus type 3; summary of the method: as §1
[20] = Inhibition of RdRp activity of Dengue virus 3 NS5; set-up: species or system dengue virus type 3
[21] = Inhibition of RdRp activity of Dengue virus 4 of NS5 preincubated with enzyme followed by RNA and NTP addition; set-up: species or system dengue virus type 4
[22] = Binding affinity to N-terminal AviTag Dengue virus 3 NS5 RdRp (263 to 900 residues) expressed in Escherichia coli BL21 cells by surface plasmon resonance analysis; set-up: species or system dengue virus type 3; summary of the method: as §1

SMILES: O=C(O)Cc1cc(CC(=O)O)cc(-c2ccco2)c1
IC50 [1]: 211 µM
Kd [3]: 552 µM

SMILES: COc1cc(C)c(-c2ncc[nH]2)cc1-c1ccc(C#CCO)s1
IC50 [1]: 44 µM
pKa [2]: 6.6
logD [4]: 3.6

SMILES: O=C(O)Cc1cc(CC(=O)O)cc(-c2cccs2)c1
IC50 [1]: 15 µM
Kd [3]: 28 µM

SMILES: COc1cccc(S(=O)(=O)NC(=O)c2cc(-c3ccc(C#CCO)s3)c(OC)cc2OC)c1
EC50 (dengue virus type 2 [6]): 2.3 µM
EC50 (dengue virus type 3 [7]): 1.8 µM
IC50 [8]: 0.11 µM
IC50 [9]: 0.048 µM
pKa [2]: 4.7
EC50 (dengue virus type 4 [10]): 1.8 µM
logD [4]: 1.6
IC50 [11]: 0.068 µM
Kd [5]: 0.07 µM
EC50 (dengue virus type 1 [12]): 1.8 µM
CC50 [13]: > 50 µM
Papp A→B [14]: 3.91 ×10⁻⁶ cm/s

SMILES: O=C(O)Cc1cc(CC(=O)O)cc(-c2ccccc2Cl)c1
IC50 [1]: 192 µM

SMILES: O=C(O)Cc1cc(CC(=O)O)cc(-c2ccc(C#CCO)s2)c1
IC50 [8]: 2.2 µM
IC50 [9]: 0.5 µM
IC50 [11]: 0.3 µM
Papp A→B [14]: 0.51 ×10⁻⁶ cm/s

SMILES: O=C(O)Cc1cc(CC(=O)O)cc(-c2ccc(C#CCCO)s2)c1
IC50 [1]: 29 µM
Kd [3]: 34 µM

SMILES: O=C(O)Cc1ccc(O)c(-c2ccccc2)c1
Kd [19]: 200 µM
IC50 [20]: 769 µM

SMILES: COc1ccc(CC(=O)O)cc1-c1ccccc1
IC50 [21]: 734 µM
Kd [22]: 613 µM

SMILES: O=C(O)Cc1cc(CC(=O)O)cc(-c2ccccc2)c1
IC50 [1]: 177 µM
Kd [3]: 154 µM

SMILES: N#Cc1ccc(-c2cc(CC(=O)O)cc(CC(=O)O)c2)s1
IC50 [1]: 199 µM
Kd [3]: 134 µM

SMILES: O=C(O)Cc1cc(CC(=O)O)cc(-c2ccc(Cl)cc2)c1
IC50 [1]: 62 µM

SMILES: O=C(O)Cc1cc(CC(=O)O)cc(-c2ccc(Cl)s2)c1
Kd [3]: 33 µM

SMILES: Cc1ccc(-c2cc(CC(=O)O)cc(CC(=O)O)c2)s1
IC50 [1]: 96 µM

SMILES: O=C(O)Cc1cc(CC(=O)O)cc(-c2cccc(Cl)c2)c1
IC50 [1]: 141 µM

SMILES: O=C(O)Cc1cc(CC(=O)O)cc(-c2ccc(Br)s2)c1
IC50 [1]: 39 µM
Kd [3]: 46 µM

SMILES: COc1ccc(CC(=O)O)cc1-c1ccc(C#CCO)s1
IC50 [1]: 7.5 µM
Kd [3]: 14 µM
Kd [5]: 2.2 µM
Papp A→B [14]: 2.73 ×10⁻⁶ cm/s

Continued by falling IC50 [1], values first:

IC50 [1]: 3.2 µM
pKa [2]: 5.5
logD [4]: 1.9
SMILES: COc1cc(C)c(-c2noc(=O)[nH]2)cc1-c1ccc(C#CCO)s1

IC50 [1]: 2.5 µM
pKa [2]: 4.8
logD [4]: 0.78
SMILES: COc1cc(C)c(S(=O)(=O)NC(C)=O)cc1-c1ccc(C#CCO)s1

IC50 [1]: 2.4 µM
Papp A→B [14]: 1.39 ×10⁻⁶ cm/s
SMILES: COc1ccc(-c2nnn[nH]2)cc1-c1ccc(C#CCO)s1

IC50 [1]: 2.3 µM
pKa [2]: 4.2
logD [4]: 0.79
SMILES: COc1ccc(C(=O)O)cc1-c1ccc(C#CCO)s1
Kd [3]: 3.8 µM
Kd [5]: 1.7 µM

IC50 [1]: 0.53 µM
pKa [2]: 4.2
logD [4]: 1.2
SMILES: COc1cc(C)c(C(=O)O)cc1-c1ccc(C#CCO)s1
Activity (dengue virus type 3 [15]): inactive
Kd [3]: 1.6 µM
Activity (dengue virus type 1 [16]): inactive
Activity (dengue virus type 4 [17]): inactive
Kd [5]: 0.11 µM
Activity (dengue virus type 2 [18]): inactive

EC50 (dengue virus type 2 [6]): > 50 µM
EC50 (dengue virus type 3 [7]): > 50 µM
IC50 [1]: 0.34 µM
pKa [2]: 4
EC50 (dengue virus type 4 [10]): > 50 µM
logD [4]: 0.8
EC50 (dengue virus type 1 [12]): > 50 µM
Papp A→B [14]: 0.5 ×10⁻⁶ cm/s
SMILES: COc1cc(C)c(C(=O)NS(C)(=O)=O)cc1-c1ccc(C#CCO)s1
Activity (dengue virus type 3 [15]): inactive
Kd [3]: 2 µM
Activity (dengue virus type 1 [16]): inactive
Activity (dengue virus type 4 [17]): inactive
Kd [5]: 0.12 µM
Activity (dengue virus type 2 [18]): inactive

EC50 (dengue virus type 2 [6]): 37 µM
EC50 (dengue virus type 3 [7]): 7.3 µM
IC50 [1]: 0.25 µM
pKa [2]: 4.8
EC50 (dengue virus type 4 [10]): 14 µM
logD [4]: 1.5
EC50 (dengue virus type 1 [12]): 15 µM
Papp A→B [14]: 10.8 ×10⁻⁶ cm/s
SMILES: COc1cc(OC)c(-c2ccc(C#CCO)s2)cc1C(=O)NS(=O)(=O)c1ccccc1
Kd [5]: 0.09 µM

EC50 (dengue virus type 2 [6]): 34 µM
EC50 (dengue virus type 3 [7]): 18 µM
IC50 [1]: 0.17 µM
pKa [2]: 3.8
EC50 (dengue virus type 4 [10]): 41 µM
logD [4]: 1.7
EC50 (dengue virus type 1 [12]): 31 µM
Papp A→B [14]: 0.5 ×10⁻⁶ cm/s
SMILES: COc1cc(C)c(C(=O)NS(=O)(=O)c2ccccc2)cc1-c1ccc(C#CCO)s1

EC50 (dengue virus type 2 [6]): 13 µM
EC50 (dengue virus type 3 [7]): 5.5 µM
IC50 [1]: 0.14 µM
pKa [2]: 3.8
EC50 (dengue virus type 4 [10]): 7 µM
logD [4]: 0.9
EC50 (dengue virus type 1 [12]): 6.8 µM
SMILES: COc1cccc(S(=O)(=O)NC(=O)c2cc(-c3ccc(C#CCO)s3)c(Cl)cc2OC)c1
Kd [5]: 0.01 µM
